# Data published in ChEMBL document CHEMBL4765365, “Design, synthesis and antitumour evaluation of pyrrolo[1,2-f]-phenanthridine and dibenzo[f,h]pyrrolo[1,2-b]isoquinoline derivatives” (Eur J Med Chem, 2020).
# Assays:
# NCI-H460 [1] = assay: Induction of cell cycle arrest in human NCI-H460 cells assessed as G1 phase at 0.75 uM measured at 0 hrs by PI staining based flow cytometry analysis (reference value: 53.4 +/- 4.8 %); format: functional
# HCT-116 [2] = assay: Induction of cell cycle arrest in human HCT-116 cells assessed as G1 phase at 0.75 uM incubated for 24 hrs by PI staining based flow cytometry analysis (reference value: 55 +/- 9.8 %); format: functional
# NCI-H460 [3] = assay: Induction of apoptosis in human NCI-H460 cells assessed as early apoptotic cells at 3 uM incubated for 48 hrs by annexin V-FITC and PI staining based flow cytometry analysis (reference value: 2 %); format: functional
# NCI-H460 [4] = assay: Induction of cell cycle arrest in human NCI-H460 cells assessed as G2/M phase at 3 uM incubated for 12 hrs by PI staining based flow cytometry analysis (reference value: 22.9 +/- 6.8 %); format: functional
# NCI-H460 [5] = assay: Induction of apoptosis in human NCI-H460 cells assessed as viable cells at 1.5 uM incubated for 48 hrs by annexin V-FITC and PI staining based flow cytometry analysis (reference value: 90.1 %); format: functional; details: read-out: Activity
# [6] = Toxicity in nude mouse xenografted with human HCT-116 cells assessed as reduction in body weight at 30 mg/kg, iv administered for 5 days and repeated cycle for 2 days interval and measured on day 24; format: organism-based; details: in vivo, 576 h, time 24 day
# Outline: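 Nude mice carried human HCT116 colorectal xenografts. Dosing was i.v. at 30 mg/kg once daily for five days (QD×5), and this cycle was given twice with a 2-day gap. Body weight was tracked against vehicle-treated mice, with tumour assessment at day 24.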
# NCI-H460 [7] = assay: Induction of cell cycle arrest in human NCI-H460 cells assessed as G2/M phase at 0.75 uM incubated for 12 hrs by PI staining based flow cytometry analysis (reference value: 22.9 +/- 6.8 %); format: functional
# NCI-H460 [8] = assay: Induction of cell cycle arrest in human NCI-H460 cells assessed as S phase at 0.75 uM incubated for 24 hrs by PI staining based flow cytometry analysis (reference value: 11.7 +/- 6.1 %); format: functional
# HCT-116 [9] = assay: Induction of cell cycle arrest in human HCT-116 cells assessed as S phase at 1.5 uM incubated for 24 hrs by PI staining based flow cytometry analysis (reference value: 21.2 +/- 5.4 %); format: functional
# HCT-116 [10] = assay: Induction of cell cycle arrest in human HCT-116 cells assessed as G2/M phase at 0.75 uM incubated for 12 hrs by PI staining based flow cytometry analysis (reference value: 21.7 +/- 1.9 %); format: functional
# HCT-116 [11] = assay: Induction of cell cycle arrest in human HCT-116 cells assessed as G1 phase at 0.75 uM incubated for 36 hrs by PI staining based flow cytometry analysis (reference value: 57.4 +/- 1.3 %); format: functional
# NCI-H460 [12] = assay: Induction of apoptosis in human NCI-H460 cells assessed as late apoptotic cells at 1.5 uM incubated for 48 hrs by annexin V-FITC and PI staining based flow cytometry analysis (reference value: 7.3 %); format: functional
# HCT-116 [13] = assay: Induction of cell cycle arrest in human HCT-116 cells assessed as G0 phase at 0.75 uM incubated for 12 hrs by PI staining based flow cytometry analysis (reference value: 2.2 +/- 1.7 %); format: functional
# NCI-H460 [14] = assay: Induction of cell cycle arrest in human NCI-H460 cells assessed as G1 phase at 1.5 uM incubated for 36 hrs by PI staining based flow cytometry analysis (reference value: 57.9 +/- 3.6 %); format: functional
# NCI-H460 [15] = assay: Induction of cell cycle arrest in human NCI-H460 cells assessed as S phase at 1.5 uM incubated for 24 hrs by PI staining based flow cytometry analysis (reference value: 11.7 +/- 6.1 %); format: functional
# HCT-116 [16] = assay: Induction of cell cycle arrest in human HCT-116 cells assessed as G2/M phase at 0.75 uM incubated for 36 hrs by PI staining based flow cytometry analysis (reference value: 23.6 +/- 1 %); format: functional
# HCT-116 [17] = assay: Induction of cell cycle arrest in human HCT-116 cells assessed as G1 phase at 1.5 uM measured at 0 hrs by PI staining based flow cytometry analysis (reference value: 52 +/- 5.1 %); format: functional
# HCT-116 [18] = assay: Induction of cell cycle arrest in human HCT-116 cells assessed as S phase at 0.75 uM incubated for 24 hrs by PI staining based flow cytometry analysis (reference value: 21.2 +/- 5.4 %); format: functional
# NCI-H460 [19] = assay: Induction of apoptosis in human NCI-H460 cells assessed as necrotic cells at 3 uM incubated for 48 hrs by annexin V-FITC and PI staining based flow cytometry analysis (reference value: 0.7 %); format: functional
# HCT-116 [20] = assay: Induction of cell cycle arrest in human HCT-116 cells assessed as G2/M phase at 0.375 uM incubated for 12 hrs by PI staining based flow cytometry analysis (reference value: 21.7 +/- 1.9 %); format: functional
# NCI-H460 [21] = assay: Induction of apoptosis in human NCI-H460 cells assessed as necrotic cells at 6 uM incubated for 48 hrs by annexin V-FITC and PI staining based flow cytometry analysis (reference value: 0.7 %); format: functional
# HCT-116 [22] = assay: Induction of cell cycle arrest in human HCT-116 cells assessed as S phase at 1.5 uM incubated for 36 hrs by PI staining based flow cytometry analysis (reference value: 7.9 +/- 3.7 %); format: functional
# NCI-H460 [23] = assay: Induction of cell cycle arrest in human NCI-H460 cells assessed as S phase at 0.75 uM incubated for 12 hrs by PI staining based flow cytometry analysis (reference value: 11.2 +/- 4.3 %); format: functional
smiles,measurement,setting,value
OCc1cn2c3ccccc3c3ccccc3c2c1CO,Activity,NCI-H460 [1],54.9%
same,Activity,HCT-116 [2],57.4%
same,Activity,NCI-H460 [3],10.8%
same,Activity,NCI-H460 [4],22.8%
same,viability at 1.5 µM,NCI-H460 [5],82.2%
same,Activity,[6],Non-Toxic
same,Activity,NCI-H460 [7],23.7%
same,Activity,NCI-H460 [8],11%
same,Activity,HCT-116 [9],5.7%
same,Activity,HCT-116 [10],23.2%
same,Activity,HCT-116 [11],65.1%
same,Activity,NCI-H460 [12],13.7%
same,Activity,HCT-116 [13],1.7%
same,Activity,NCI-H460 [14],73.1%
same,Activity,NCI-H460 [15],8.6%
same,Activity,HCT-116 [16],17.4%
same,Activity,HCT-116 [17],53.6%
same,Activity,HCT-116 [18],8.9%
same,Activity,NCI-H460 [19],1.6%
same,Activity,HCT-116 [20],23.2%
same,Activity,NCI-H460 [21],1.6%
same,Activity,HCT-116 [22],6.1%
same,Activity,NCI-H460 [23],14.2%
